Source: ChEMBL document CHEMBL1126560, “Endothelin-1 analogues substituted at both position 18 and 19: highly potent endothelin antagonists with no selectivity for either receptor subtype ETA or ETB” (J Med Chem, 1993)

Assays:
[1] = molecular target: T1, Endothelin-1 receptor (Sus scrofa) (UniProt Q29010); assay: Tested for the ETA receptor agonist activity by measuring maximum vasoconstriction in porcine coronary artery; assay type: functional, tissue-based
T1 sequence (whole entry): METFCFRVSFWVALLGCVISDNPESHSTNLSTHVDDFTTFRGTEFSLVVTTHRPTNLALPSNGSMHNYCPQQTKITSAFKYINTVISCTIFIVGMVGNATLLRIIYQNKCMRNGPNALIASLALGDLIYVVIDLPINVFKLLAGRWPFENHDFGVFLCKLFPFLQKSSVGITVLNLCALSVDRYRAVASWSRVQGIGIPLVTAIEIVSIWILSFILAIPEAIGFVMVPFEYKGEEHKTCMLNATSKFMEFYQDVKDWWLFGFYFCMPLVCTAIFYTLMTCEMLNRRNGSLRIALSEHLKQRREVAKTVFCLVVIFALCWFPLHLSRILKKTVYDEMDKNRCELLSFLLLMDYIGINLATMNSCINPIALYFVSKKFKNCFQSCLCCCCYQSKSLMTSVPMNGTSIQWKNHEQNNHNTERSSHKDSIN
In short: (§1)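 Porcine right coronary artery, endothelium-denuded helical strips in Krebs-Henseleit, 37 °C, isometric tension. Compound applied cumulatively, up to 1 μM. Maximal contraction expressed as % of 60 mM KCl-induced tension; n in parentheses.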

[2] = molecular target: Endothelin receptor, ET-A/ET-B (Homo sapiens) (UniProt P24530+P25101); assay: (§2) Antagonism of sarafotoxin S6c-induced vasoconstriction in rabbit pulmonary artery at both ETA and ETB receptors; assay type: functional; conditions: Oryctolagus cuniculus; target entry is the homologue from another species
In short: (§3)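 Rabbit pulmonary artery, endothelium-denuded 5-mm rings in Krebs-Henseleit, 95% O2-5% CO2, 37 °C, isometric tension. Compound added 15 min before cumulative sarafotoxin S6c. Tension normalized to 60 mM KCl response. Antagonism given as pA2 (van Rossum) or pD2' value; n in parentheses.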

[3] = molecular target: T2, Endothelin receptor type B (Bos taurus, UniProt P28088); assay: Tested for the competitive binding versus [125I]- ET-1 determined in bovine cerebrum membrane for Endothelin B receptor; assay type: cell membranes
T2 sequence (P28088 whole entry): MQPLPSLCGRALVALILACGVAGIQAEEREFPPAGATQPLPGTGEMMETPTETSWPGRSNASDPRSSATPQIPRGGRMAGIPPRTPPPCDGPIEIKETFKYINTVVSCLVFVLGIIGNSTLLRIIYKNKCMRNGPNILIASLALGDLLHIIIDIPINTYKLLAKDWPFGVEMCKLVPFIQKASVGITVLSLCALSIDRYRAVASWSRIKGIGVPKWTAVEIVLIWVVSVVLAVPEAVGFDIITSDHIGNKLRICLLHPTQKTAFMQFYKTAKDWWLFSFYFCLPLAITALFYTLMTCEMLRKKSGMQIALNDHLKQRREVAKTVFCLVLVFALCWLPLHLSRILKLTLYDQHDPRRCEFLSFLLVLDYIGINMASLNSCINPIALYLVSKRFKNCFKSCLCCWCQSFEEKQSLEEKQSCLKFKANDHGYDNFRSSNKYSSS
In short: (§4)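 Membranes (porcine cardiac ventricle at 12 μg/mL for ETA; bovine cerebrum at 150 μg/mL for ETB) in pH 7.2 Tris/EGTA/Mg acetate/0.1% BSA buffer with protease inhibitors. Incubated with 100 pM [125I]ET-1 and varied compound for 1 h at 25 °C, then filtered and counted by gamma counter. IC50 given as mean ± SEM of ≥3 determinations.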

[4] = molecular target: T3, Endothelin-1 receptor (Sus scrofa, UniProt Q29010); assay: ETA receptor antagonist activity was measured by inhibition of ET-1 induced vasoconstriction in isolated porcine coronary artery; assay type: functional, tissue-based; conditions: read-out: pA2 (converted)
T3 sequence (Q29010 whole entry): T1 sequence (whole entry)
In short: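 Porcine right coronary artery, endothelium-denuded 2 × 5-mm helical strips in Krebs-Henseleit, 95% O2-5% CO2, 37 °C, isometric tension. Compound added 15 min before cumulative ET-1. Tension normalized to 60 mM KCl. pA2 by van Rossum's method; n in parentheses.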

[5] = molecular target: T4, Endothelin receptor, ET-A/ET-B (Homo sapiens, UniProt P24530+P25101); assay: as §2; assay type: functional, Oryctolagus cuniculus; conditions: target entry is the homologue from another species; in short: as §3
T4 sequence (P24530 whole entry): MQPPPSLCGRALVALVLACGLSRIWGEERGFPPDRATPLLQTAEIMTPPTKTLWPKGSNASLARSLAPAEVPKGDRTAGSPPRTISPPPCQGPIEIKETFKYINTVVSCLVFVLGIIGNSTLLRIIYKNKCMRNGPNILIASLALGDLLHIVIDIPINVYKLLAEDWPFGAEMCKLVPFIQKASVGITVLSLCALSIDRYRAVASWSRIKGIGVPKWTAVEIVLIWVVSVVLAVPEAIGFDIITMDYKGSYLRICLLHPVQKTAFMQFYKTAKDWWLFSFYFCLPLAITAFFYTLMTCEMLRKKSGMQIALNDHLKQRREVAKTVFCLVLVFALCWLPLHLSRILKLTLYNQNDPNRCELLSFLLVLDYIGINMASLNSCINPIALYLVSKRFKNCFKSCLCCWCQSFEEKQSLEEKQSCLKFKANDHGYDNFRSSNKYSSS
T4 sequence (P25101 whole entry): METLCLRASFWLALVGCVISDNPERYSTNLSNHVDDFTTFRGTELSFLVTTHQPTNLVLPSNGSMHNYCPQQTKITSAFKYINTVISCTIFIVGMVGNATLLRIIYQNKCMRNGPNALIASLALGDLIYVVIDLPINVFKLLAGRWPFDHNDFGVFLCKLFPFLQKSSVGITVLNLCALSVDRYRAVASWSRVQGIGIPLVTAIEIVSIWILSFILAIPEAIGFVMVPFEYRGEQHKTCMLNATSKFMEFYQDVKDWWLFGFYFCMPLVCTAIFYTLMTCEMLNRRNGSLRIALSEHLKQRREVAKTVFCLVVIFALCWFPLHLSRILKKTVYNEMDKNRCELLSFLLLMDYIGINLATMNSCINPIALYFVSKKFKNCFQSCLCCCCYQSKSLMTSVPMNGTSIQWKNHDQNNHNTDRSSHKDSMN

[6] = molecular target: T3, Endothelin-1 receptor; assay: Tested for the competitive binding versus [125I]- ET-1 determined in porcine cardiac ventricular membrane for Endothelin A receptor; in short: as §4
[7] = molecular target: T1, Endothelin-1 receptor (Sus scrofa); assay: Endothelin A receptor agonist activity as maximum vasoconstriction in porcine coronary artery; assay type: functional, tissue-based; in short: as §1

Row | SMILES | Max vasoconstriction [1] | pD2 [2] | IC50 [3] [nM] | Kb [4] [nM] | pA2 [5] | IC50 [6] [nM] | Max vasoconstriction [7]
1 | CC[C@H](C)[C@H](NC(=O)[C@H](CC(C)C)NC(=O)[C@@H](NC(=O)[C@H](CC(C)C)NC(=O)[C@H](Cc1c[nH]cn1)NC(=O)[C@@H]1CSSC[C@@H](N)C(=O)N[C@@H](CO)C(=O)N[C@@H]2CSSC[C@@H](NC(=O)[C@H](CCC(=O)O)NC(=O)[C@@H](CCCCN)NC(=O)[C@H](CC(=O)O)NC(=O)[C@@H](CCSC)NC(=O)[C@H](CC(C)C)NC(=O)[C@@H](CO)NC(=O)[C@H](CO)NC2=O)C(=O)N[C@@H](C(C)C)C(=O)N[C@H](Cc2ccc(O)cc2)C(=O)N[C@@H](Cc2ccccc2)C(=O)N1)[C@H](C)O)C(=O)N[C@@H](Cc1c[nH]c2ccccc12)C(=O)O | 4 | 8.7 |  |  |  |  | 
2 | CC[C@H](C)[C@H](NC(=O)[C@H](CC(C)(C)C)NC(=O)[C@@H](NC(=O)[C@H](CC(C)C)NC(=O)[C@H](Cc1c[nH]cn1)NC(=O)[C@@H]1CSSC[C@H](N)C(=O)N[C@@H](CO)C(=O)N[C@H]2CSSC[C@H](NC(=O)[C@H](CCC(=O)O)NC(=O)[C@H](CCCCN)NC(=O)[C@H](CC(=O)O)NC(=O)[C@H](CCSC)NC(=O)[C@H](CC(C)C)NC(=O)[C@H](CO)NC(=O)[C@H](CO)NC2=O)C(=O)N[C@@H](C(C)C)C(=O)N[C@@H](Cc2ccc(O)cc2)C(=O)N[C@@H](Cc2ccccc2)C(=O)N1)[C@@H](C)O)C(=O)N[C@@H](Cc1c[nH]c2ccccc12)C(=O)O |  |  | 0.25 | 39.8 | 8.4 | 0.7 | 
3 | CC[C@H](C)[C@H](NC(=O)[C@H](CC1CCCCC1)NC(=O)[C@@H](NC(=O)[C@H](CC(C)C)NC(=O)[C@H](Cc1c[nH]cn1)NC(=O)[C@@H]1CSSC[C@@H](N)C(=O)N[C@@H](CO)C(=O)N[C@@H]2CSSC[C@H](NC(=O)[C@H](CCC(=O)O)NC(=O)[C@@H](CCCCN)NC(=O)[C@@H](CC(=O)O)NC(=O)[C@@H](CCSC)NC(=O)[C@H](CC(C)C)NC(=O)[C@@H](CO)NC(=O)[C@H](CO)NC2=O)C(=O)N[C@@H](C(C)C)C(=O)N[C@H](Cc2ccc(O)cc2)C(=O)N[C@@H](Cc2ccccc2)C(=O)N1)[C@@H](C)O)C(=O)N[C@@H](Cc1c[nH]c2ccccc12)C(=O)O |  | 7.8 |  |  |  |  | 2
